Laboratory results as given in ChEMBL document CHEMBL5352462, “Resveratrol derivatives: Synthesis and their biological activities” (Eur J Med Chem, 2023).
pIC50: −log10 of the molar value.

tested on: COLO 320; experiment: Cytotoxicity against human COLO 320 cell expressing KRAS assessed as growth inhibition by measuring synthetic lethality at 0.2 uM relative to control; type: functional; details: not given

Row | SMILES | inhibition at 0.2 µM [%]
1 | COc1ccc(OC)c(-c2cc3ccc(O)cc3[nH]2)c1 | 0
2 | Oc1ccc2cc(-c3cc(O)c(O)c(O)c3)oc2c1 | 0
3 | COc1cc(-c2cc3ccc(O)cc3o2)cc(OC)c1OC | 0
4 | COc1ccc(OC)c(-c2cc3ccc(OCc4ccccc4)cc3[nH]2)c1 | 0

tested on: HCT cell line; experiment: Cytotoxicity against HCT cell expressing KRAS assessed as growth inhibition by measuring synthetic lethality at 20 uM relative to control; type: functional; details: Homo sapiens

Row | SMILES | inhibition at 20 µM [%]
5 | COc1ccc(OC)c(-c2cc3ccc(O)cc3[nH]2)c1 | 6.3
6 | Oc1ccc2cc(-c3cc(O)c(O)c(O)c3)oc2c1 | 0
7 | COc1cc(-c2cc3ccc(O)cc3o2)cc(OC)c1OC | 0
8 | COc1ccc(OC)c(-c2cc3ccc(OCc4ccccc4)cc3[nH]2)c1 | 48.9

tested on: HCT cell line; experiment: Cytotoxicity against HCT cell expressing KRAS assessed as growth inhibition by measuring synthetic lethality at 0.2 uM relative to control; type: functional; details: Homo sapiens

Row | SMILES | inhibition at 0.2 µM [%]
9 | COc1ccc(OC)c(-c2cc3ccc(O)cc3[nH]2)c1 | 0
10 | Oc1ccc2cc(-c3cc(O)c(O)c(O)c3)oc2c1 | 15.6
11 | COc1cc(-c2cc3ccc(O)cc3o2)cc(OC)c1OC | 0
12 | COc1ccc(OC)c(-c2cc3ccc(OCc4ccccc4)cc3[nH]2)c1 | 0

tested on: HT-29; experiment: Cytotoxicity against human HT-29 cells incubated for 24 hrs by MTT assay; type: functional, cell-based; details: HT-29, 24 h
How it was run: (§1)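 Cells plated at 1.5 × 10⁵ per well, allowed to adhere overnight, medium refreshed, then treated at 10, 50 and 100 μM for 24 h; DMSO vehicle controls (<0.1%). Medium replaced after 72 h. MTT at 5 mg/mL in PBS added, 3 h at 37 °C in 5% CO₂; formazan dissolved in DMSO, absorbance read at 550 nm. IC50 from dose-response curves, mean ± SE of three independent experiments.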

Row | SMILES | pIC50
13 | COc1ccc(/C=C/c2cc(OC)c(OC)c(OC)c2)c(OC)c1 | 4.92
14 | Oc1ccc(/C=C/c2cc(O)c(O)c(O)c2)c(O)c1 | 4.11
15 | OCCOc1ccc(/C=C/c2cc(OCCO)cc(OCCO)c2)cc1 | 4.64
16 | CCCCCCCCCCCC(=O)Oc1ccc(C=Cc2cc(OC(=O)CCCCCCCCCCC)cc(OC(=O)CCCCCCCCCCC)c2)cc1 | 3.87
17 | COc1ccc(OC)c(-c2cc3ccc(O)cc3[nH]2)c1 | 5.00
18 | Oc1ccc2cc(-c3cc(O)c(O)c(O)c3)oc2c1 | 4.25
19 | COc1ccc(-c2cc3cc(OC)cc(OC)c3[nH]2)cc1 | 3.68
20 | COc1cc(OC)cc(-c2cc3ccc(O)cc3o2)c1 | 4.72
21 | Oc1ccc(/C=C/c2cc(O)cc(O)c2)cc1 [RESVERATROL] | 4.11
22 | Oc1cc(O)cc(-c2cc3ccc(O)cc3o2)c1 [MORACIN M] | 4.14
23 | COc1ccc(-c2cc3cc(C)cc(C)c3[nH]2)cc1 | 3.48
24 | COc1cc(-c2cc3ccc(O)cc3o2)cc(OC)c1OC | 4.85
25 | COc1ccc(OC)c(-c2cc3ccc(OCc4ccccc4)cc3[nH]2)c1 | 3.62
26 | CC(C)(C)C(=O)Oc1ccc(/C=C/c2cc(OC(=O)C(C)(C)C)cc(OC(=O)C(C)(C)C)c2)cc1 | 4.25

target: Microtubule-associated protein tau (Homo sapiens) (UniProt P10636); experiment: Inhibition of Tau in human Huh-7 cells at 40 uM relative to control; type: cell-based; details: not given
Sequence (P10636 whole entry): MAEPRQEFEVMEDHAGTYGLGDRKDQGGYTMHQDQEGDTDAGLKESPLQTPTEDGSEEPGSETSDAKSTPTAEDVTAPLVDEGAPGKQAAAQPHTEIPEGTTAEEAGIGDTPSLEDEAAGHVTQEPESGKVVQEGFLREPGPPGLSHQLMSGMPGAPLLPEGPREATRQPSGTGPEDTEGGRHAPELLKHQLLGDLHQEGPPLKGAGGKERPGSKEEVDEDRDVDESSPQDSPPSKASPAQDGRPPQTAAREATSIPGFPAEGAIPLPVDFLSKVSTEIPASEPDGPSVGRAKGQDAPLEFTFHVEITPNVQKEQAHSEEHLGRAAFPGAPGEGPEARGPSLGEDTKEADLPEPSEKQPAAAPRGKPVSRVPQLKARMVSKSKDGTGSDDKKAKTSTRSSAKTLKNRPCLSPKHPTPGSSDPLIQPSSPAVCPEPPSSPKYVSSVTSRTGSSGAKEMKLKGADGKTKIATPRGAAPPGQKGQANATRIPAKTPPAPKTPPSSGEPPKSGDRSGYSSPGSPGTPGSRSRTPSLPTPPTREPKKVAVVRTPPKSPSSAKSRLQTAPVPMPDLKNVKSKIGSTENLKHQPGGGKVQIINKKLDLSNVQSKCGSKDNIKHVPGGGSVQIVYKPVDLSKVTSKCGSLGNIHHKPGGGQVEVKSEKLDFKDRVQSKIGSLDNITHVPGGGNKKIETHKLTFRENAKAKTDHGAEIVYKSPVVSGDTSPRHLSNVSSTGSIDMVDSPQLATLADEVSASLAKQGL

Row | SMILES | inhibition [%]
27 | Oc1ccc(/C=C/c2cc(O)cc(O)c2)cc1 [RESVERATROL] | 21.3
28 | COc1cc(-c2cc3ccc(O)cc3o2)cc(OC)c1OC | 58

tested on: not listed separately; experiment: Lipophilicity, logP of compound; type: physicochemical; details: octanol/water
How it was run: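 Log P calculated in silico, not measured experimentally.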

Row | SMILES | logP
29 | COc1ccc(/C=C/c2cc(OC)c(OC)c(OC)c2)c(OC)c1 | 3.59
30 | Oc1ccc(/C=C/c2cc(O)c(O)c(O)c2)c(O)c1 | 2.28
31 | OCCOc1ccc(/C=C/c2cc(OCCO)cc(OCCO)c2)cc1 | 2.29
32 | CCCCCCCCCCCC(=O)Oc1ccc(C=Cc2cc(OC(=O)CCCCCCCCCCC)cc(OC(=O)CCCCCCCCCCC)c2)cc1 | > 11.2
33 | COc1ccc(OC)c(-c2cc3ccc(O)cc3[nH]2)c1 | 2.66
34 | Oc1ccc2cc(-c3cc(O)c(O)c(O)c3)oc2c1 | 1.82
35 | COc1ccc(-c2cc3cc(OC)cc(OC)c3[nH]2)cc1 | 2.93
36 | COc1cc(OC)cc(-c2cc3ccc(O)cc3o2)c1 | 2.74
37 | COc1ccc(/C=C/c2cc(OC)cc(OC)c2)cc1 [TRISMETHOXYRESVERATROL] | 3.85
38 | Oc1cc(O)cc(-c2cc3ccc(O)cc3o2)c1 [MORACIN M] | 2.21
39 | COc1ccc(-c2cc3cc(C)cc(C)c3[nH]2)cc1 | 4.15
40 | COc1cc(-c2cc3ccc(O)cc3o2)cc(OC)c1OC | 2.61
41 | COc1ccc(OC)c(-c2cc3ccc(OCc4ccccc4)cc3[nH]2)c1 | 5.15
42 | CC(C)(C)C(=O)Oc1ccc(/C=C/c2cc(OC(=O)C(C)(C)C)cc(OC(=O)C(C)(C)C)c2)cc1 | 8.76

target: Calcitonin gene-related peptide type 1 receptor (Homo sapiens, UniProt O60894+Q16602); experiment: Inhibition of human CGRP1; details: not given
Sequence (Q16602 whole entry, one chain of several): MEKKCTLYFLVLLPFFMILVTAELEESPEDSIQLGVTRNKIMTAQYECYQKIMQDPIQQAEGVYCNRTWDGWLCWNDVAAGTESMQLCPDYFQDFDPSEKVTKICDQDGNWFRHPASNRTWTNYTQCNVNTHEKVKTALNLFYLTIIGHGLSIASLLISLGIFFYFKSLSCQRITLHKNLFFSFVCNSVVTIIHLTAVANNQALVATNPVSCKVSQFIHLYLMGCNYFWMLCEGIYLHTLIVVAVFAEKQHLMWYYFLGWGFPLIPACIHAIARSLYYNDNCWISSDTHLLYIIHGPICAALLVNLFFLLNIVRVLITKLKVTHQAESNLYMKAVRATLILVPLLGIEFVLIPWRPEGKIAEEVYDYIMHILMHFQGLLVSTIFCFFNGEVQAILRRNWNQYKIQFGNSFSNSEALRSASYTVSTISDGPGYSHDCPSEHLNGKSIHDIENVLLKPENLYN

Row | SMILES | pIC50
43 | Oc1ccc2cc(-c3cc(O)c(O)c(O)c3)oc2c1 | 5.56
44 | COc1cc(-c2cc3ccc(O)cc3o2)cc(OC)c1OC | 5.62

tested on: HCT cell line; experiment: Cytotoxicity against HCT cell expressing KRAS assessed as growth inhibition by measuring synthetic lethality at 2 uM relative to control; type: functional; details: Homo sapiens

Row | SMILES | inhibition at 2 µM [%]
45 | COc1ccc(OC)c(-c2cc3ccc(O)cc3[nH]2)c1 | 0
46 | Oc1ccc2cc(-c3cc(O)c(O)c(O)c3)oc2c1 | 0.5
47 | COc1cc(-c2cc3ccc(O)cc3o2)cc(OC)c1OC | 0.5
48 | COc1ccc(OC)c(-c2cc3ccc(OCc4ccccc4)cc3[nH]2)c1 | 6.9

tested on: HCT-116; experiment: Cytotoxicity against HCT-116 cell expressing KRAS assessed as growth inhibition by measuring synthetic lethality at 20 uM relative to control; type: functional; details: Homo sapiens

Row | SMILES | inhibition at 20 µM [%]
49 | COc1ccc(OC)c(-c2cc3ccc(O)cc3[nH]2)c1 | 0
50 | Oc1ccc2cc(-c3cc(O)c(O)c(O)c3)oc2c1 | 85.9
51 | COc1cc(-c2cc3ccc(O)cc3o2)cc(OC)c1OC | 87.4
52 | COc1ccc(OC)c(-c2cc3ccc(OCc4ccccc4)cc3[nH]2)c1 | 89.7

tested on: COLO 320; experiment: Cytotoxicity against human COLO 320 cell expressing KRAS assessed as growth inhibition by measuring synthetic lethality at 2 uM relative to control; type: functional; details: not given

Row | SMILES | inhibition at 2 µM [%]
53 | COc1ccc(OC)c(-c2cc3ccc(O)cc3[nH]2)c1 | 0
54 | Oc1ccc2cc(-c3cc(O)c(O)c(O)c3)oc2c1 | 0
55 | COc1cc(-c2cc3ccc(O)cc3o2)cc(OC)c1OC | 4.4
56 | COc1ccc(OC)c(-c2cc3ccc(OCc4ccccc4)cc3[nH]2)c1 | 0

tested on: SNU-C1; experiment: Cytotoxicity against human SNU-C1 cell expressing KRAS assessed as growth inhibition by measuring synthetic lethality at 20 uM relative to control; type: functional; details: not given

Row | SMILES | inhibition at 20 µM [%]
57 | COc1ccc(OC)c(-c2cc3ccc(O)cc3[nH]2)c1 | 30.3
58 | Oc1ccc2cc(-c3cc(O)c(O)c(O)c3)oc2c1 | 11.2
59 | COc1cc(-c2cc3ccc(O)cc3o2)cc(OC)c1OC | 14.9
60 | COc1ccc(OC)c(-c2cc3ccc(OCc4ccccc4)cc3[nH]2)c1 | 44.5

tested on: HCT-116; experiment: Cytotoxicity against HCT-116 cell expressing KRAS assessed as growth inhibition by measuring synthetic lethality at 2 uM relative to control; type: functional; details: Homo sapiens

Row | SMILES | inhibition at 2 µM [%]
61 | COc1ccc(OC)c(-c2cc3ccc(O)cc3[nH]2)c1 | 0
62 | Oc1ccc2cc(-c3cc(O)c(O)c(O)c3)oc2c1 | 33
63 | COc1cc(-c2cc3ccc(O)cc3o2)cc(OC)c1OC | 6.3
64 | COc1ccc(OC)c(-c2cc3ccc(OCc4ccccc4)cc3[nH]2)c1 | 45.6

tested on: COLO 320; experiment: Cytotoxicity against human COLO 320 cell expressing KRAS assessed as growth inhibition by measuring synthetic lethality at 20 uM relative to control; type: functional; details: not given

Row | SMILES | inhibition at 20 µM [%]
65 | COc1ccc(OC)c(-c2cc3ccc(O)cc3[nH]2)c1 | 55.3
66 | Oc1ccc2cc(-c3cc(O)c(O)c(O)c3)oc2c1 | 0
67 | COc1cc(-c2cc3ccc(O)cc3o2)cc(OC)c1OC | 0
68 | COc1ccc(OC)c(-c2cc3ccc(OCc4ccccc4)cc3[nH]2)c1 | 0

tested on: MIA PaCa-2; experiment: Cytotoxicity against human MIA PaCa-2 cells incubated for 24 hrs by MTT assay; type: functional, cell-based; details: MIA PaCa-2, 24 h; how it was run: as §1

Row | SMILES | pIC50
69 | COc1ccc(/C=C/c2cc(OC)c(OC)c(OC)c2)c(OC)c1 | 4.55
70 | Oc1ccc(/C=C/c2cc(O)c(O)c(O)c2)c(O)c1 | 4.02
71 | OCCOc1ccc(/C=C/c2cc(OCCO)cc(OCCO)c2)cc1 | 4.10
72 | CCCCCCCCCCCC(=O)Oc1ccc(C=Cc2cc(OC(=O)CCCCCCCCCCC)cc(OC(=O)CCCCCCCCCCC)c2)cc1 | 3.70
73 | COc1ccc(/C=C/c2cc(OC)cc(OC)c2)cc1 [TRISMETHOXYRESVERATROL] | 4.46
74 | Oc1ccc(/C=C/c2cc(O)cc(O)c2)cc1 [RESVERATROL] | 3.88
75 | CC(C)(C)C(=O)Oc1ccc(/C=C/c2cc(OC(=O)C(C)(C)C)cc(OC(=O)C(C)(C)C)c2)cc1 | 4.41

tested on: SNU-C1; experiment: Cytotoxicity against human SNU-C1 cell expressing KRAS assessed as growth inhibition by measuring synthetic lethality at 2 uM relative to control; type: functional; details: not given

Row | SMILES | inhibition at 2 µM [%]
76 | COc1ccc(OC)c(-c2cc3ccc(O)cc3[nH]2)c1 | 0
77 | Oc1ccc2cc(-c3cc(O)c(O)c(O)c3)oc2c1 | 3.1
78 | COc1cc(-c2cc3ccc(O)cc3o2)cc(OC)c1OC | 8.7
79 | COc1ccc(OC)c(-c2cc3ccc(OCc4ccccc4)cc3[nH]2)c1 | 13.9

tested on: SNU-C1; experiment: Cytotoxicity against human SNU-C1 cell expressing KRAS assessed as growth inhibition by measuring synthetic lethality at 0.2 uM relative to control; type: functional; details: not given

Row | SMILES | inhibition at 0.2 µM [%]
80 | COc1ccc(OC)c(-c2cc3ccc(O)cc3[nH]2)c1 | 0
81 | Oc1ccc2cc(-c3cc(O)c(O)c(O)c3)oc2c1 | 5.8
82 | COc1cc(-c2cc3ccc(O)cc3o2)cc(OC)c1OC | 8.7
83 | COc1ccc(OC)c(-c2cc3ccc(OCc4ccccc4)cc3[nH]2)c1 | 7.4

target: Calcitonin gene-related peptide type 1 receptor (Homo sapiens) (UniProt Q16602); experiment: Inhibition of human CGRP1 at 30 uM relative to control; details: not given
Sequence (Q16602 whole entry): as the sequence (Q16602 whole entry, one chain of several) above

Row | SMILES | inhibition [%]
84 | Oc1ccc2cc(-c3cc(O)c(O)c(O)c3)oc2c1 | 59.9
85 | Oc1ccc(/C=C/c2cc(O)cc(O)c2)cc1 [RESVERATROL] | 2.3
86 | COc1cc(-c2cc3ccc(O)cc3o2)cc(OC)c1OC | 54.2

tested on: RKO; experiment: Cytotoxicity against human RKO cell expressing KRAS assessed as growth inhibition by measuring synthetic lethality at 0.2 uM relative to control; type: functional; details: not given

Row | SMILES | inhibition at 0.2 µM [%]
87 | COc1ccc(OC)c(-c2cc3ccc(O)cc3[nH]2)c1 | 9.4
88 | Oc1ccc2cc(-c3cc(O)c(O)c(O)c3)oc2c1 | 2.7
89 | COc1cc(-c2cc3ccc(O)cc3o2)cc(OC)c1OC | 0
90 | COc1ccc(OC)c(-c2cc3ccc(OCc4ccccc4)cc3[nH]2)c1 | 77.3
